According to ChEMBL document CHEMBL2346574, “Evaluation of (Z)-2-((1-benzyl-1H-indol-3-yl)methylene)-quinuclidin-3-one analogues as novel, high affinity ligands for CB1 and CB2 cannabinoid receptors” (Bioorg Med Chem Lett, 2013):

Key:
[1] = Selectivity ratio of Ki for CB1 receptor in mouse whole brain membrane homogenates to Ki for human CB2 receptor; format: cell membranes
[2] = molecular target: Cannabinoid receptor 2 (Homo sapiens, UniProt P34972); assay: Displacement of [3H]CP 55940 from human CB2 receptor expressed in CHO cells after 90 mins by liquid scintillation counting; format: cell-based
Procedure, shortened: (§1)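 Competition binding with 0.2 nM [3H]CP-55,940 and 5 mM MgCl2, in triplicate per concentration, using 50 mM Tris with 0.05% BSA and 0.1% ethanol/0.1% DMSO. CB1 used mouse whole-brain membranes and CB2 used CHO-hCB2 membranes. […] GF/B filtration, ice-cold washes, scintillation counting. Specific binding taken as percent of no-competitor.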

[3] = molecular target: Cannabinoid receptor 1 (Mus musculus, UniProt P47746); assay: Displacement of [3H]CP 55940 from CB1 receptor in mouse whole brain membrane homogenates after 90 mins by liquid scintillation counting; format: cell membranes; procedure, shortened: as §1
Cannabinoid receptor 1, sequence (P47746 whole entry): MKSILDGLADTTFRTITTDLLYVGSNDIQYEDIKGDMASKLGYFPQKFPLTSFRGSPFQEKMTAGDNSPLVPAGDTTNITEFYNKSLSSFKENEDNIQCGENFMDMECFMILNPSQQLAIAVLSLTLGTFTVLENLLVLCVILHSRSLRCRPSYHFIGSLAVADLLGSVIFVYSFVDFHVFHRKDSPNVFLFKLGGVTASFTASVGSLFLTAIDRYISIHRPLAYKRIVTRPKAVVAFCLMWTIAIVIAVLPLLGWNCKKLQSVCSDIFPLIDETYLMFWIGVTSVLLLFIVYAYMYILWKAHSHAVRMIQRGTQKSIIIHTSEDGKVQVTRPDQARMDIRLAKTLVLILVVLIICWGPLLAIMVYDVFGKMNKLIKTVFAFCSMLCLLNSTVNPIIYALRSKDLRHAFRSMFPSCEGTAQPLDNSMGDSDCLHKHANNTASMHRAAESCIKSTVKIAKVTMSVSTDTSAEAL

Cannabinoid receptor 2, sequence (P34972 whole entry): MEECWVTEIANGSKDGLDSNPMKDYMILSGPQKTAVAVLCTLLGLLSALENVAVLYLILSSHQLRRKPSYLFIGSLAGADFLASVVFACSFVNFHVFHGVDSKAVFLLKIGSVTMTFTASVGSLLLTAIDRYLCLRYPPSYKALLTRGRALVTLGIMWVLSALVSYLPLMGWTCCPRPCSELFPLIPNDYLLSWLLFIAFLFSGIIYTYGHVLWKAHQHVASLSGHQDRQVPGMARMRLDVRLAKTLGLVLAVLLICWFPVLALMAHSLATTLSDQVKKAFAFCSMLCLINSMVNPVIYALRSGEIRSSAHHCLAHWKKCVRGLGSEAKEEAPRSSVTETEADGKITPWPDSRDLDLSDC

Compound	Ratio Ki [1]	Ki [2] [nM]	Ki [3] [nM]
COC(=O)c1ccc2c(/C=C3/C(=O)C4CCN3CC4)cn(Cc3ccccc3)c2c1	34	2.5	85.7
OC1/C(=C/c2cn(Cc3ccccc3)c3ccccc23)N2CCC1CC2 (racemic)		55.3	540
OC1/C(=C/c2cn(Cc3ccc(Cl)cc3)c3ccccc23)N2CCC1CC2 (racemic)			85.3
O/N=C1/C(=C/c2cn(Cc3ccc(Cl)cc3)c3ccccc23)N2CCC1CC2			95.7
O=C1/C(=C/c2cn(Cc3ccccc3)c3ccccc23)N2CCC1CC2		11.7	135
N#Cc1ccc(Cn2cc(/C=C3/C(=O)C4CCN3CC4)c3ccccc32)cc1		114	55.3
O=C1/C(=C/c2cn(Cc3ccc(F)cc3)c3ccccc23)N2CCC1CC2		1.33	9.23
O=C1/C(=C/c2cn(Cc3ccccc3Br)c3ccccc23)N2CCC1CC2		333	629
O/N=C1/C(=C/c2cn(Cc3ccccc3)c3ccccc23)N2CCC1CC2		68.6	357
COC(=O)c1ccc(Cn2cc(/C=C3/C(=O)C4CCN3CC4)c3ccccc32)cc1		588	953
O=C1/C(=C/c2cn(Cc3ccc(Cl)cc3)c3ccccc23)N2CCC1CC2		20.3	31.7
